Assay results from ChEMBL document CHEMBL1152785, “Synthesis and biological evaluation of a series of novel inhibitor of Nek2/Hec1 analogues” (J Med Chem, 2009).
Active and inactive are the calls of the source. No cut-off for these calls is given here.

Key:
[1] = tested on: K562; experiment: Cytotoxicity against human K562 cells after 4 days by XTT assay; format: functional, cell-based; conditions: K562, 96 h
[2] = tested on: MDA-MB-231; experiment: Cytotoxicity against human MDA-MB-231 cells after 4 days XTT assay; format: functional, cell-based; conditions: MDA-MB-231, 96 h
In short: (§1)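 XTT assay with four-day drug treatment. Cells were plated one day before dosing and drug was added on day 2. XTT was read on day 5 after drug addition by absorbance at 595 nm. Absorbance was converted to percent survival against mock-treated cells to give dose-dependent cytotoxicity. Triplicate sets. HeLa, MDA-MB231 and MDA-MB468 were maintained in DMEM with 10% FBS.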

[3] = tested on: HeLa; experiment: Cytotoxicity against human HeLa cells after 4 days by XTT assay; format: functional, cell-based; conditions: 96 h; in short: as §1
[4] = tested on: MDA-MB-468; experiment: Cytotoxicity against human MDA-MB-468 cells after 4 days by XTT assay; format: functional, cell-based; conditions: MDA-MB-468, 96 h; in short: as §1
[5] = tested on: HeLa; experiment: Cell cycle arrest in human HeLa cells assessed as accumulation at subG1 phase at 2.5 uM after 72 hrs by FACS analysis; format: functional
In short: (§2)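 HeLa cells were treated with compound at 2.5 μM, with buffer as mock control. Phase contrast images were taken at various time points to assess dying-cell morphology such as membrane bubbling. Cell cycle profiling was done by FACS at 72 h.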

[6] = tested on: HeLa; experiment: Anticancer activity against human HeLa cells assessed as reduction of Nek2 level at 25 uM by Western blot assay; format: functional, cell-based
[7] = biological target: T1, Kinetochore protein NDC80 homolog (Homo sapiens) (UniProt O14777); experiment: Binding affinity to Hec1 in human HeLa cell extract by affinity pulldown assay; format: cell-free
T1 sequence (whole entry): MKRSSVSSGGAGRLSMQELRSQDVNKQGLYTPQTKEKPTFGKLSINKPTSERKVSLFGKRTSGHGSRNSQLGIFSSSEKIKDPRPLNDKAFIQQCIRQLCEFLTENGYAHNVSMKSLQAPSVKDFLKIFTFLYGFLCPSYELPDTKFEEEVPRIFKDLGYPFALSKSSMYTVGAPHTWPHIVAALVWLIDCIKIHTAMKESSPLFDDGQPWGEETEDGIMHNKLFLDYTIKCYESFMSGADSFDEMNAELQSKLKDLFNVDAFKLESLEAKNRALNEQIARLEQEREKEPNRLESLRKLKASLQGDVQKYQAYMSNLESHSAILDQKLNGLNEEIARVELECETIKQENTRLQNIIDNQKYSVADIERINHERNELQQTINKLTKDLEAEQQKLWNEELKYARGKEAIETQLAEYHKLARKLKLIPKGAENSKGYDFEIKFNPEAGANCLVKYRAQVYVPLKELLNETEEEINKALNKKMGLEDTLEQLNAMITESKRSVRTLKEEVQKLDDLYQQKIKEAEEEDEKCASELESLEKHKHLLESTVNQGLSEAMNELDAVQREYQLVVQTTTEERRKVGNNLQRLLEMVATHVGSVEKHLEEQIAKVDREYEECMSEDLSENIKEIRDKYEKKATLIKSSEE
In short: (§3)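 Compounds were conjugated to affi-gel matrix. HeLa cell extract was incubated with control or compound-conjugated matrices and the precipitates were washed thoroughly. Bound proteins were resolved by SDS-PAGE and Western blotted for Hec1 and Nek2. Whole cell extract served as input, in duplicates.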

[8] = biological target: T1, Kinetochore protein NDC80 homolog (Homo sapiens); experiment: Inhibition of Hec1/Nek2 complex in human Hela cells assessed as mitotic abnormality with multipolar spindle configuration at 3.75 uM after 24 hrs by immuno-fluorescent staining; format: cell-based
In short: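 HeLa cells were treated with compound at 3.75 μM or buffer mock for 24 h. Cells were immunostained for α-tubulin and γ-tubulin with DAPI for DNA. Mitotic cells were examined for spindle pole number, i.e. multipolar spindles.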

[9] = biological target: T2, Serine/threonine-protein kinase Nek2 (Homo sapiens) (UniProt P51955); experiment: Binding affinity to NeK2 in human HeLa cell extract by affinity pulldown assay; format: cell-free; in short: as §3
T2 sequence (whole entry): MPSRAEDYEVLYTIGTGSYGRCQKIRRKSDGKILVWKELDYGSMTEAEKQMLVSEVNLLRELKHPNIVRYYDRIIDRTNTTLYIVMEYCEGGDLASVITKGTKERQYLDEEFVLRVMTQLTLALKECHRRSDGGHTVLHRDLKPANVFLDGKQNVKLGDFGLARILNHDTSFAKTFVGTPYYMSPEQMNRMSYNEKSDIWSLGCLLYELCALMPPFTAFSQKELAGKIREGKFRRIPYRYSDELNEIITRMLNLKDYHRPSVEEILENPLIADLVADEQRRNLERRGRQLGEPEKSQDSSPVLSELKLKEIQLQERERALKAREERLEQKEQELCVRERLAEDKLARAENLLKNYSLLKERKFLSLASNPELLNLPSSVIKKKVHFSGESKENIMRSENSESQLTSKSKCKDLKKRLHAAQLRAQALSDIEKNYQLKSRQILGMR

[10] = biological target: T1, Kinetochore protein NDC80 homolog (Homo sapiens); experiment: Inhibition of Hec1/Nek2 complex in human Hela cells assessed as mitotic abnormality with multipolar spindle configuration at 3.75 uM after 24 hrs by immuno-fluorescent staining
[11] = tested on: HeLa; experiment: Induction of apoptosis in human HeLa cells assessed as morphological changes with membrane bubbling at 2.5 uM; format: functional, cell-based; in short: as §2
[12] = tested on: HeLa; experiment: Anticancer activity against human HeLa cells assessed as reduction of Nek2 level at 6.25 uM by Western blot assay; format: functional, cell-based
In short: (§4)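 HeLa cells in DMEM with 10% FBS were treated with compound at 6.25 μM and harvested at various time points. Extracts were run on SDS-PAGE and Western blotted for Nek2 and Hec1, with p84 (nuclear matrix protein) as loading control. Nek2 level was followed over time after treatment.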

[13] = tested on: HeLa; experiment: Anticancer activity against human HeLa cells expressing H2B-GFP assessed as increase in rate of chromosome misalignment at 2.5 uM after 24 hrs; format: functional, cell-based
In short: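 HeLa cells expressing the chromosome marker H2B-GFP were treated with compound at 2.5 μM. The incidence of metaphase chromosome alignment was scored. Triplicate sets were measured to give averages and deviations.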

[14] = tested on: HeLa; experiment: Anticancer activity against human HeLa cells assessed as reduction of Nek2 level at 6.25 uM after 8 to 11 hrs by Western blot assay; format: functional; design: scale not given: the % may be the effect or the level left; in short: as §4

Row | SMILES | IC50 [1] | IC50 [2] | IC50 [3] | IC50 [4] | further results
1 | Cc1ccc(-c2csc(NC(=S)c3ccccc3)n2)c(C)c1 | 22.9 µM | 21.1 µM | 18.6 µM | 19.6 µM | 
2 | Cc1cc(C)c(-c2csc(N(CC(=O)O)C(=O)c3ccccc3)n2)c(C)c1 | > 40 µM | > 40 µM | > 40 µM | > 40 µM | 
3 | Cc1cc(C)c(-c2csc(NC(=O)c3ccccn3)n2)c(C)c1 | 4.9 µM | 4.1 µM | 5.2 µM | 2.3 µM | 
4 | COc1ccc(C(=O)N(C)c2nc(-c3c(C)cc(C)cc3C)cs2)c(OC)c1 | 15.5 µM | 10.6 µM | > 40 µM | 18.7 µM | 
5 | Cc1cc(C)c(-c2csc(NC(=O)c3nccs3)n2)c(C)c1 | 14.5 µM | 4.7 µM | 11.2 µM | 11.8 µM | 
6 | Cc1cc(C)c(-c2csc(NC(=O)c3cccnc3)n2)c(C)c1 | 3.9 µM | 3.2 µM | 3.6 µM | 3 µM | 
7 | CCOC(=O)CN(C(=O)c1ccccc1)c1nc(-c2c(C)cc(C)cc2C)cs1 | 20.2 µM | 15.8 µM | 22.2 µM | 20.2 µM | 
8 | Cc1ccc(-c2coc(NC(=O)c3ccccc3)n2)c(C)c1 | 19.2 µM | 14.4 µM | 18.6 µM | 16 µM | 
9 | Cc1ccc(-c2csc(NS(=O)(=O)Cc3ccccc3)n2)c(C)c1 | > 40 µM | > 40 µM | > 40 µM | > 40 µM | 
10 | Cc1ccc(-c2csc(NC(=O)N3CCOCC3)n2)c(C)c1 | 4.2 µM | 5.8 µM | 4.7 µM | 4 µM | 
11 | COc1ccc(C(=O)Nc2nc(-c3c(C)cc(C)cc3C)cs2)c(OC)c1 | 9.5 µM | 9.7 µM | 13.6 µM | 11.2 µM | 
12 | Cc1ccc(-c2csc(NC(=O)c3cccnc3)n2)c(C)c1 | 8.2 µM | 4.1 µM | 5.8 µM | 5.5 µM | 
13 | Cc1ccc(-c2csc(NC(=O)c3cnccn3)n2)c(C)c1 | > 25 µM | > 25 µM | > 25 µM | > 25 µM | 
14 | Cc1cc(C)c(-c2csc(N(C)C(=O)c3ccccc3)n2)c(C)c1 | 9.2 µM | 11.6 µM | 14.1 µM | 10.8 µM | 
15 | COc1ccccc1C(=O)Nc1nc(-c2c(C)cc(C)cc2C)cs1 | > 40 µM | > 40 µM | > 40 µM | > 40 µM | 
16 | Cc1cc(C)c(-c2csc(NC(=O)c3cncn3C)n2)c(C)c1 | 10.1 µM | 6.8 µM | 11.2 µM | 10.7 µM | 
17 | Cc1ccc(-c2csc(N(C)C(=O)c3ccccc3)n2)c(C)c1 | 14.8 µM | 13.5 µM | 20.2 µM | 16 µM | 

Row | SMILES | IC50 [1] | IC50 [2] | IC50 [3] | IC50 [4] | further results
18 | Cc1ccc(-c2csc(NC(=O)c3ccccn3)n2)c(C)c1 | 13.3 µM | 7.5 µM | 14.5 µM | 6.2 µM | 
19 | Cc1ccc(-c2csc(N)n2)c(C)c1 | > 40 µM | > 40 µM | > 40 µM | > 40 µM | 
20 | Cc1ccc(-c2csc(NS(=O)(=O)c3ccccc3)n2)c(C)c1 | > 40 µM | > 40 µM | > 40 µM | > 40 µM | Activity [5]: 2.9%; Activity [6]: inactive; Activity [7]: inactive
21 | COc1ccc(C(=O)/N=c2\scc(-c3c(C)cc(C)cc3C)n2C)c(OC)c1 | 23.7 µM | 22.1 µM | 22 µM | 21 µM | 
22 | Cc1cc(C)c(-c2csc(NC(=O)N3CCOCC3)n2)c(C)c1 | 3.8 µM | 1.6 µM | 2.5 µM | 4.2 µM | Activity [8]: Active; Activity [9]: inactive; Activity [10]: Active; Activity [5]: 20.1%; Activity [11]: Active; Activity [12]: Active; Activity [13]: Active; Activity [14]: 50%
23 | Cc1ccc(-c2csc(NC(=O)c3nccs3)n2)c(C)c1 | 10.1 µM | 2.9 µM | 7.4 µM | 6.2 µM | 
24 | COc1ccc(C(=O)Nc2nc(-c3ccc(C)cc3C)cs2)c(OC)c1 | > 40 µM | 23.4 µM | > 40 µM | > 40 µM | 
25 | Cc1cc(C)c(-c2csc(NC(=O)c3ccccc3)n2)c(C)c1 | 2.5 µM | 1.7 µM | 2.4 µM | 2.1 µM | Activity [8]: Active; Activity [9]: inactive; Activity [10]: Active; Activity [5]: 19.9%; Activity [11]: Active; Activity [12]: Active; Activity [13]: Active; Activity [14]: 50%; Activity [7]: Active
26 | Cc1cc(C)c(-c2csc(NC(=O)c3ccccc3C(F)(F)F)n2)c(C)c1 | 7.5 µM | 5.9 µM | 10.6 µM | 4.1 µM | 
27 | Cc1cc(C)c(-c2csc(NC(=O)c3ccc(O)cc3O)n2)c(C)c1 | > 40 µM | 22.5 µM | > 40 µM | 21.3 µM | 
28 | COc1cc(C)cc(C)c1-c1csc(NC(=O)c2ccccc2)n1 | 7.3 µM | 7.2 µM | 10.6 µM | 10.7 µM | 
29 | Cc1ccc(-c2csc(NC(=O)c3cncn3C)n2)c(C)c1 | > 25 µM | > 25 µM | > 25 µM | > 25 µM | 
30 | Cc1cc(C)c(-c2csc(NC(=O)c3cnccn3)n2)c(C)c1 | 5.9 µM | 3.2 µM | 5.7 µM | 4.7 µM | 
31 | Cc1cc(C)c(-c2csc(N)n2)c(C)c1 | > 40 µM | > 40 µM | > 40 µM | > 40 µM | 
32 | Cc1cc(C)c(-c2csc(NC(=O)c3ccccc3)n2)c(O)c1 | 11.9 µM | 11.8 µM | 13.1 µM | > 40 µM | 
33 | Cc1ccc(-c2csc(NC(=O)c3ccncc3)n2)c(C)c1 | 1.2 µM | 1.1 µM | 1.6 µM | 3.4 µM | Activity [9]: inactive
34 | COc1ccc(C(=O)Nc2nc(-c3c(C)cc(C)cc3C)cs2)c(O)c1 | 14.8 µM | 11.8 µM | 14.4 µM | 14.4 µM | 
